Measured values as given in ChEMBL document CHEMBL4033788, “Novel Ligustrazine-Based Analogs of Piperlongumine Potently Suppress Proliferation and Metastasis of Colorectal Cancer Cells in Vitro and in Vivo” (J Med Chem, 2018).
pIC50: −log10 of the molar value. In brackets after ≈: the same amount, converted by molar mass.

Columns and labels:
[1] = Solubility of compound in phosphate buffer at pH 7.4 after 8 hrs by HPLC analysis; assay type: physicochemical
How it was run: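 Compound was shaken in 50 mM phosphate buffer (pH 7.4) at 20 °C, centrifuged, and the supernatant analysed by HPLC. Conditions were a C18 column, acetonitrile–water 60/40 (v/v) at 1.0 mL/min, with detection at 254 nm. Run in triplicate.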

HCT-116 [2] = test: Antiproliferative activity against human HCT116 cells after 72 hrs by MTT assay; assay type: functional, cell-based; conditions: HCT-116, 72 h
How it was run: (§1)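 Cells grown in RPMI 1640 with 10% FBS in 96-well plates overnight, then exposed to test agents in triplicate for 72 h. MTT (5 mg/mL stock) added for the last 4 h, formazan dissolved in DMSO, absorbance read at 570 nm. Inhibition = (1 − OD treated/OD control) × 100%.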

U-87 MG [3] = test: Antiproliferative activity against human U87MG cells after 72 hrs by MTT assay; assay type: functional, cell-based, U-87MG ATCC; how it was run: as §1
[4] = Aqueous solubility of compound by HPLC analysis; assay type: physicochemical; conditions: water
How it was run: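 Compound shaken in pure water or 50 mM phosphate buffer pH 7.4 at 20 °C, then centrifuged. Supernatant assayed by C18 HPLC (acetonitrile–water 60/40, 1.0 mL/min, 254 nm). Triplicate.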

K562 [5] = test: Antiproliferative activity against human K562 cells after 72 hrs by MTT assay; assay type: functional, cell-based; conditions: K562, 72 h; how it was run: as §1
A549 [6] = test: Antiproliferative activity against human A549 cells after 72 hrs by MTT assay; assay type: functional, cell-based; conditions: A549, 72 h
[7] = Drug level in DMSO treated with (E)-3-Chloro-1-(3-(3,5,6-trimethylpyrazin-2-yl)acryloyl)-5,6-dihydropyridin-2(1H)-one at 5 mg up to 8 hrs in presence of methyl thioglycolate by 1H NMR analysis
HCT-116 [8] = test: Antiproliferative activity against human HCT116 cells after 72 hrs in presence of piperlongumine by MTT assay; assay type: functional, cell-based; conditions: HCT-116, 72 h; how it was run: as §1
U-87 MG [9] = test: Antiproliferative activity against human U87MG cells after 72 hrs in presence of piperlongumine by MTT assay; assay type: functional, cell-based, U-87MG ATCC; how it was run: as §1
K562 [10] = test: Antiproliferative activity against human K562 cells after 72 hrs in presence of piperlongumine by MTT assay; assay type: functional, cell-based; conditions: K562, 72 h; how it was run: as §1
A549 [11] = test: Antiproliferative activity against human A549 cells after 72 hrs in presence of piperlongumine by MTT assay; assay type: functional, cell-based; conditions: A549, 72 h; how it was run: as §1

Cc1nc(C)c(/C=C/C(=O)N2CCC=CC2=O)nc1C
solubility at 8 h [1]: 0.328 mg/mL (≈ 1210 µM)
pIC50 (HCT-116 [2]): 5.78
pIC50 (U-87 MG [3]): 5.06
solubility [4]: 0.0426 mg/mL (≈ 157 µM)
pIC50 (K562 [5]): 5.95
pIC50 (A549 [6]): 5.31

COC(=O)CSC1CCN(C(=O)/C=C/c2nc(C)c(C)nc2C)C(=O)C1Cl (configuration not stated)
Drug metabolism [7]: Metabolite detected

Cc1nc(C)c(/C=C/C(=O)N2CCC=C(Br)C2=O)nc1C
solubility at 8 h [1]: 0.0673 mg/mL (≈ 192 µM)
pIC50 (HCT-116 [2]): 6.34
pIC50 (U-87 MG [3]): 5.37
solubility [4]: 0.0202 mg/mL (≈ 57.6 µM)
pIC50 (K562 [5]): 6.32
pIC50 (A549 [6]): 5.61

Cc1nc(C)c(/C=C/C(=O)N2CCCCC2=O)nc1C
pIC50 (HCT-116 [2]): < 4.30
pIC50 (U-87 MG [3]): < 4.30
pIC50 (K562 [5]): < 4.30
pIC50 (A549 [6]): < 4.30

Cc1nc(C)c(C)nc1C [LIGUSTRAZINE]
pIC50 (HCT-116 [8]): 5.09
pIC50 (U-87 MG [9]): 4.79
pIC50 (K562 [10]): 5.29
pIC50 (A549 [11]): 4.82

Cc1nc(C)c(/C=C/C(=O)N2CCC=C(I)C2=O)nc1C
solubility at 8 h [1]: 0.0499 mg/mL (≈ 125 µM)
pIC50 (HCT-116 [2]): 6.12
pIC50 (U-87 MG [3]): 5.14
solubility [4]: 0.0145 mg/mL (≈ 36.5 µM)
pIC50 (K562 [5]): 6.19
pIC50 (A549 [6]): 5.50
